Experimental data taken from ChEMBL document CHEMBL5058577, “EUbOPEN Chemogenomics Library 2 (Multiplex)” (2022).

Test system: U2OS
Test: Multiplex assay against U2OS
Assay type: toxicity, cell-based
Conditions: human
How it was run: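 Live cells were stained at seeding with Hoechst33342, BioTracker Green Microtubule Cytoskeleton Dye, MitoTracker Red and Annexin V Alexa Fluor 680. Following compound addition, they were imaged on a CQ1 microscope at 37°C and 5% CO2 and gated by CellPathfinder machine learning into Hoechst high-intensity objects or normal cells, with normal cells split into healthy, pyknosed or fragmented nuclei and pyknosed cells into mitotic or apoptotic. Tubulin, mitochondrial-mass and membrane-permeability phenotypes are per cents of healthy-nucleus cells.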

[1] = 12 h, 1 µM, compound concentration 1 uM, replicate 1
[2] = 12 h, 1 µM, compound concentration 1 uM, replicate 2
[3] = 12 h, 10 µM, compound concentration 10 uM, replicate 1
[4] = 12 h, 10 µM, compound concentration 10 uM, replicate 2
[5] = 24 h, 1 µM, compound concentration 1 uM, replicate 1
[6] = 24 h, 1 µM, compound concentration 1 uM, replicate 2
[7] = 24 h, 10 µM, compound concentration 10 uM, replicate 1
[8] = 24 h, 10 µM, compound concentration 10 uM, replicate 2
[9] = 48 h, 1 µM, compound concentration 1 uM, replicate 1
[10] = 48 h, 1 µM, compound concentration 1 uM, replicate 2
[11] = 48 h, 10 µM, compound concentration 10 uM, replicate 1
[12] = 48 h, 10 µM, compound concentration 10 uM, replicate 2

SMILES: CC(=O)NCCc1c(Cc2ccccc2)[nH]c2ccccc12 [LUZINDOLE]
- Population Apoptotic (%) [1]: 72%
- Population Fragmented Nuclei (%) [1]: 25%
- Population Healthy Nuclei (%) [1]: 65%
- Population Hoechst High Intensity Objects (%) [1]: 3%
- Population Membrane Permeable-Phenotype (%) [1]: 3%
- Population Mitochondria Different-Phenotype (%) [1]: 4%
- Population Mitotic Cells (%) [1]: 27%
- Population Normal (%) [1]: 96%
- Population Pyknosed Nuclei (%) [1]: 9%
- Population Tubulin-Different-Phenotype (%) [1]: 1%
- Total Cell Count [1]: 233
- Population Apoptotic (%) [2]: 100%
- Population Fragmented Nuclei (%) [2]: 19%
- Population Healthy Nuclei (%) [2]: 77%
- Population Hoechst High Intensity Objects (%) [2]: 2%
- Population Membrane Permeable-Phenotype (%) [2]: 6%
- Population Mitochondria Different-Phenotype (%) [2]: 2%
- Population Mitotic Cells (%) [2]: 0%
- Population Normal (%) [2]: 97%
- Population Pyknosed Nuclei (%) [2]: 3%
- Population Tubulin-Different-Phenotype (%) [2]: 2%
- Total Cell Count [2]: 134
- Population Apoptotic (%) [3]: 81%
- Population Fragmented Nuclei (%) [3]: 26%
- Population Healthy Nuclei (%) [3]: 65%
- Population Hoechst High Intensity Objects (%) [3]: 2%
- Population Membrane Permeable-Phenotype (%) [3]: 8%
- Population Mitochondria Different-Phenotype (%) [3]: 3%
- Population Mitotic Cells (%) [3]: 18%
- Population Normal (%) [3]: 97%
- Population Pyknosed Nuclei (%) [3]: 7%
- Population Tubulin-Different-Phenotype (%) [3]: 4%
- Total Cell Count [3]: 291
- Population Apoptotic (%) [4]: 76%
- Population Fragmented Nuclei (%) [4]: 13%
- Population Healthy Nuclei (%) [4]: 78%
- Population Hoechst High Intensity Objects (%) [4]: 1%
- Population Membrane Permeable-Phenotype (%) [4]: 5%
- Population Mitochondria Different-Phenotype (%) [4]: 2%
- Population Mitotic Cells (%) [4]: 23%
- Population Normal (%) [4]: 98%
- Population Tubulin-Different-Phenotype (%) [4]: 3%
- Total Cell Count [4]: 179
- Population Apoptotic (%) [5]: 90%
- Population Fragmented Nuclei (%) [5]: 19%
- Population Healthy Nuclei (%) [5]: 68%
- Population Hoechst High Intensity Objects (%) [5]: 4%
- Population Membrane Permeable-Phenotype (%) [5]: 2%
- Population Mitochondria Different-Phenotype (%) [5]: 3%
- Population Mitotic Cells (%) [5]: 10%
- Population Normal (%) [5]: 95%
- Population Pyknosed Nuclei (%) [5]: 12%
- Population Tubulin-Different-Phenotype (%) [5]: 3%
- Total Cell Count [5]: 260
- Population Apoptotic (%) [6]: 88%
- Population Fragmented Nuclei (%) [6]: 18%
- Population Healthy Nuclei (%) [6]: 70%
- Population Hoechst High Intensity Objects (%) [6]: 0%
- Population Membrane Permeable-Phenotype (%) [6]: 5%
- Population Mitochondria Different-Phenotype (%) [6]: 1%
- Population Mitotic Cells (%) [6]: 11%
- Population Normal (%) [6]: 99%
- Population Pyknosed Nuclei (%) [6]: 10%
- Population Tubulin-Different-Phenotype (%) [6]: 4%
- Total Cell Count [6]: 156
- Population Apoptotic (%) [7]: 88%
- Population Fragmented Nuclei (%) [7]: 25%
- Population Healthy Nuclei (%) [7]: 66%
- Population Hoechst High Intensity Objects (%) [7]: 2%
- Population Membrane Permeable-Phenotype (%) [7]: 6%
- Population Mitochondria Different-Phenotype (%) [7]: 3%
- Population Mitotic Cells (%) [7]: 12%
- Population Normal (%) [7]: 97%
- Population Pyknosed Nuclei (%) [7]: 7%
- Population Tubulin-Different-Phenotype (%) [7]: 4%
- Total Cell Count [7]: 342
- Population Apoptotic (%) [8]: 85%
- Population Fragmented Nuclei (%) [8]: 11%
- Population Healthy Nuclei (%) [8]: 80%
- Population Hoechst High Intensity Objects (%) [8]: 0%
- Population Mitochondria Different-Phenotype (%) [8]: 1%
- Population Mitotic Cells (%) [8]: 15%
- Population Normal (%) [8]: 99%
- Population Pyknosed Nuclei (%) [8]: 8%
- Population Tubulin-Different-Phenotype (%) [8]: 3%
- Total Cell Count [8]: 236
- Population Apoptotic (%) [9]: 91%
- Population Fragmented Nuclei (%) [9]: 16%
- Population Healthy Nuclei (%) [9]: 74%
- Population Hoechst High Intensity Objects (%) [9]: 2%
- Population Membrane Permeable-Phenotype (%) [9]: 3%
- Population Mitochondria Different-Phenotype (%) [9]: 2%
- Population Mitotic Cells (%) [9]: 8%
- Population Normal (%) [9]: 97%
- Population Pyknosed Nuclei (%) [9]: 9%
- Population Tubulin-Different-Phenotype (%) [9]: 2%
- Total Cell Count [9]: 395
- Population Apoptotic (%) [10]: 80%
- Population Fragmented Nuclei (%) [10]: 11%
- Population Healthy Nuclei (%) [10]: 77%
- Population Hoechst High Intensity Objects (%) [10]: 1%
- Population Membrane Permeable-Phenotype (%) [10]: 8%
- Population Mitochondria Different-Phenotype (%) [10]: 1%
- Population Mitotic Cells (%) [10]: 20%
- Population Normal (%) [10]: 98%
- Population Pyknosed Nuclei (%) [10]: 11%
- Population Tubulin-Different-Phenotype (%) [10]: 4%
- Total Cell Count [10]: 217
- Population Apoptotic (%) [11]: 89%
- Population Fragmented Nuclei (%) [11]: 21%
- Population Healthy Nuclei (%) [11]: 69%
- Population Hoechst High Intensity Objects (%) [11]: 2%
- Population Membrane Permeable-Phenotype (%) [11]: 6%
- Population Mitochondria Different-Phenotype (%) [11]: 3%
- Population Mitotic Cells (%) [11]: 10%
- Population Normal (%) [11]: 97%
- Population Pyknosed Nuclei (%) [11]: 8%
- Population Tubulin-Different-Phenotype (%) [11]: 3%
- Total Cell Count [11]: 446
- Population Apoptotic (%) [12]: 100%
- Population Fragmented Nuclei (%) [12]: 11%
- Population Healthy Nuclei (%) [12]: 82%
- Population Hoechst High Intensity Objects (%) [12]: 1%
- Population Membrane Permeable-Phenotype (%) [12]: 5%
- Population Mitochondria Different-Phenotype (%) [12]: 2%
- Population Mitotic Cells (%) [12]: 0%
- Population Normal (%) [12]: 98%
- Population Pyknosed Nuclei (%) [12]: 5%
- Total Cell Count [12]: 354

SMILES: N[C@@]1(C(=O)O)CO[C@H]2[C@H](C(=O)O)[C@H]21 [LY-379268]
- Population Apoptotic (%) [1]: 85%
- Population Fragmented Nuclei (%) [1]: 20%
- Population Healthy Nuclei (%) [1]: 76%
- Population Hoechst High Intensity Objects (%) [1]: 0%
- Population Membrane Permeable-Phenotype (%) [1]: 2%
- Population Mitochondria Different-Phenotype (%) [1]: 1%
- Population Mitotic Cells (%) [1]: 14%
- Population Normal (%) [1]: 99%
- Population Pyknosed Nuclei (%) [1]: 3%
- Population Tubulin-Different-Phenotype (%) [1]: 1%
- Total Cell Count [1]: 211
- Population Apoptotic (%) [2]: 100%
- Population Fragmented Nuclei (%) [2]: 17%
- Population Healthy Nuclei (%) [2]: 79%
- Population Membrane Permeable-Phenotype (%) [2]: 8%
- Population Mitochondria Different-Phenotype (%) [2]: 2%
- Population Mitotic Cells (%) [2]: 0%
- Population Pyknosed Nuclei (%) [2]: 2%
- Population Tubulin-Different-Phenotype (%) [2]: 3%
- Total Cell Count [2]: 108
- Population Apoptotic (%) [3]: 63%
- Population Fragmented Nuclei (%) [3]: 30%
- Population Healthy Nuclei (%) [3]: 61%
- Population Hoechst High Intensity Objects (%) [3]: 0%
- Population Membrane Permeable-Phenotype (%) [3]: 8%
- Population Mitochondria Different-Phenotype (%) [3]: 2%
- Population Mitotic Cells (%) [3]: 36%
- Population Normal (%) [3]: 99%
- Population Pyknosed Nuclei (%) [3]: 7%
- Population Tubulin-Different-Phenotype (%) [3]: 3%
- Total Cell Count [3]: 264
- Population Apoptotic (%) [4]: 80%
- Population Fragmented Nuclei (%) [4]: 19%
- Population Healthy Nuclei (%) [4]: 77%
- Population Hoechst High Intensity Objects (%) [4]: 1%
- Population Membrane Permeable-Phenotype (%) [4]: 4%
- Population Mitochondria Different-Phenotype (%) [4]: 1%
- Population Mitotic Cells (%) [4]: 20%
- Population Normal (%) [4]: 98%
- Population Pyknosed Nuclei (%) [4]: 3%
- Population Tubulin-Different-Phenotype (%) [4]: 1%
- Total Cell Count [4]: 143
- Population Apoptotic (%) [5]: 88%
- Population Fragmented Nuclei (%) [5]: 20%
- Population Healthy Nuclei (%) [5]: 71%
- Population Hoechst High Intensity Objects (%) [5]: 1%
- Population Membrane Permeable-Phenotype (%) [5]: 1%
- Population Mitochondria Different-Phenotype (%) [5]: 1%
- Population Mitotic Cells (%) [5]: 11%
- Population Normal (%) [5]: 98%
- Population Pyknosed Nuclei (%) [5]: 7%
- Population Tubulin-Different-Phenotype (%) [5]: 1%
- Total Cell Count [5]: 245
- Population Apoptotic (%) [6]: 100%
- Population Fragmented Nuclei (%) [6]: 11%
- Population Healthy Nuclei (%) [6]: 79%
- Population Hoechst High Intensity Objects (%) [6]: 0%
- Population Membrane Permeable-Phenotype (%) [6]: 12%
- Population Mitochondria Different-Phenotype (%) [6]: 2%
- Population Mitotic Cells (%) [6]: 0%
- Population Normal (%) [6]: 100%
- Population Pyknosed Nuclei (%) [6]: 9%
- Population Tubulin-Different-Phenotype (%) [6]: 6%
- Total Cell Count [6]: 133
- Population Apoptotic (%) [7]: 81%
- Population Fragmented Nuclei (%) [7]: 25%
- Population Healthy Nuclei (%) [7]: 66%
- Population Hoechst High Intensity Objects (%) [7]: 1%
- Population Membrane Permeable-Phenotype (%) [7]: 8%
- Population Mitochondria Different-Phenotype (%) [7]: 1%
- Population Mitotic Cells (%) [7]: 18%
- Population Normal (%) [7]: 98%
- Population Pyknosed Nuclei (%) [7]: 7%
- Population Tubulin-Different-Phenotype (%) [7]: 2%
- Total Cell Count [7]: 284
- Population Apoptotic (%) [8]: 90%
- Population Fragmented Nuclei (%) [8]: 16%
- Population Healthy Nuclei (%) [8]: 77%
- Population Membrane Permeable-Phenotype (%) [8]: 4%
- Population Mitochondria Different-Phenotype (%) [8]: 4%
- Population Mitotic Cells (%) [8]: 10%
- Population Pyknosed Nuclei (%) [8]: 6%
- Population Tubulin-Different-Phenotype (%) [8]: 4%
- Total Cell Count [8]: 165
- Population Apoptotic (%) [9]: 92%
- Population Fragmented Nuclei (%) [9]: 13%
- Population Healthy Nuclei (%) [9]: 79%
- Population Hoechst High Intensity Objects (%) [9]: 1%
- Population Membrane Permeable-Phenotype (%) [9]: 3%
- Population Mitochondria Different-Phenotype (%) [9]: 2%
- Population Mitotic Cells (%) [9]: 7%
- Population Normal (%) [9]: 98%
- Population Pyknosed Nuclei (%) [9]: 7%
- Population Tubulin-Different-Phenotype (%) [9]: 3%
- Total Cell Count [9]: 348
- Population Apoptotic (%) [10]: 100%
- Population Fragmented Nuclei (%) [10]: 15%
- Population Healthy Nuclei (%) [10]: 72%
- Population Hoechst High Intensity Objects (%) [10]: 2%
- Population Membrane Permeable-Phenotype (%) [10]: 11%
- Population Mitochondria Different-Phenotype (%) [10]: 5%
- Population Mitotic Cells (%) [10]: 0%
- Population Normal (%) [10]: 97%
- Population Pyknosed Nuclei (%) [10]: 12%
- Population Tubulin-Different-Phenotype (%) [10]: 5%
- Total Cell Count [10]: 178
- Population Apoptotic (%) [11]: 92%
- Population Fragmented Nuclei (%) [11]: 24%
- Population Healthy Nuclei (%) [11]: 68%
- Population Hoechst High Intensity Objects (%) [11]: 2%
- Population Membrane Permeable-Phenotype (%) [11]: 9%
- Population Mitochondria Different-Phenotype (%) [11]: 2%
- Population Mitotic Cells (%) [11]: 7%
- Population Normal (%) [11]: 97%
- Population Pyknosed Nuclei (%) [11]: 7%
- Population Tubulin-Different-Phenotype (%) [11]: 3%
- Total Cell Count [11]: 383
- Population Apoptotic (%) [12]: 90%
- Population Fragmented Nuclei (%) [12]: 11%
- Population Healthy Nuclei (%) [12]: 83%
- Population Membrane Permeable-Phenotype (%) [12]: 3%
- Population Mitotic Cells (%) [12]: 9%
- Population Pyknosed Nuclei (%) [12]: 4%
- Total Cell Count [12]: 228
